Calls of active or inactive are those of the source. The rule behind the calls is not given here.

The record followed here is ChEMBL document CHEMBL1147088, “Small molecule obatoclax (GX15-070) antagonizes MCL-1 and overcomes MCL-1-mediated resistance to apoptosis” (Proc Natl Acad Sci U S A, 2007).

Test [1] addresses Apoptosis regulator Bcl-2 (Homo sapiens, UniProt P10415). The test is described as follows: Binding affinity to BCL2.
Test [2] has as its system KB. The test is described as follows: Depletion of cytochrome c in mitochondria of human KB cells at 2.0 uM. It counts as functional, cell-based. An outline of the steps:
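Mitochondria isolated from KB cells were incubated 30 min at 37°C with DMSO or compound, then reisolated. Mitochondrial pellet and post-mitochondrial supernatant were analysed by SDS/PAGE and cytochrome c immunoblot, with actin and a control protein as loading controls.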

For test [3], the system named is KB. The test is described as follows: Cytotoxicity against BCL2 overexpressing human KB cells transfected with luciferase siRNA assessed as annexin 5 uptake at 0.5 uM after 72 hrs by flow cytometry. The test is classed as functional. Background: In flow cytometry, cells or beads pass a laser one at a time.
The test system of test [4] is Eu-Myc. The test is described as follows: Induction of apoptosis in mouse Eu-Myc cells overexpressing BCL2 assessed as inhibition of colony formation at 1 uM. It counts as functional, cell-based.
The subject of test [5] is KB. The test is described as follows: Cytotoxicity against BCL2 overexpressing human KB cells transfected with MCL1 siRNA assessed as annexin 5 reactivity at 0.5 uM after 72 hrs by flow cytometry. It counts as functional.
Test [6] has as its system KB. The test is described as follows: Cytotoxicity against BCL2 overexpressing human KB cells transfected with luciferase siRNA assessed as propidium iodide uptake at 0.5 uM after 72 hrs by flow cytometry. It counts as functional.
Test [7] deals with Eu-Myc. The test is described as follows: Induction of apoptosis in mouse Eu-Myc cells overexpressing A1 assessed as inhibition of colony formation at 1 uM. The test is classed as functional, cell-based.
Test [8] concerns KB. The test is described as follows: Cytotoxicity in human KB cells overexpressing BCL2 at 0.1 uM. It counts as functional, cell-based.
Test [9] relates to KB. The test is described as follows: Cytotoxicity against BCL2 overexpressing human KB cells transfected with MCL1 siRNA assessed as propidium iodide uptake at 0.5 uM after 72 hrs by flow cytometry. It counts as functional.
Test [10] concerns KB. The test is described as follows: Cytotoxicity in human siRNA-mediated-MCL1-kncok down KB cells overexpressing BCL2 at 0.5 uM. The test is classed as functional, cell-based.
In test [11] the test system is KB. The test is described as follows: Cytotoxicity in human KB cells overexpressing BCL2 at 0.5 uM. The test is classed as functional, cell-based.
The test system of test [12] is Eu-Myc. The test is described as follows: Induction of apoptosis in mouse Eu-Myc cells overexpressing MCL1 assessed as inhibition of colony formation at 1 uM. The test is classed as functional, cell-based.
In another test the test system is Saccharomyces cerevisiae. The test is described as follows: Growth inhibition of Saccharomyces cerevisiae W301. It counts as functional, organism-based. An outline of the steps:
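W301 yeast transformed with BCL-family/BAX/BAK or control vectors, then grown in synthetic complete medium with 2% raffinose and 2% galactose. Seeded at 0.01 OD units and shaken 48 h at 30°C. Compound or vehicle was added to growth medium with final DMSO 0.67%. Cell density was the read-out, and IC50 values were recorded.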

Apoptosis regulator Bcl-2, sequence (P10415 whole entry): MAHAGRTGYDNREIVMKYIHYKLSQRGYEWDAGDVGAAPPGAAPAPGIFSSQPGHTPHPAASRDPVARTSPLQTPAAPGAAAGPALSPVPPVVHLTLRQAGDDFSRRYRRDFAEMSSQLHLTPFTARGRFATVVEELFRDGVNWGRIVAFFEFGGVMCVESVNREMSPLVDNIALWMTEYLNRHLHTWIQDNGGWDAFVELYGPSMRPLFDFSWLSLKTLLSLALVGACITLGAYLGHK

Turning to `O=C(O[C@H]1Cc2c(O)cc(O)cc2OC1c1cc(O)c(=O)c2c(O)c(O)cc([C@H]3Oc4cc(O)cc(O)c4C[C@H]3O)c2c1)c1cc(O)c(O)c(O)c1` (stereo partly specified), in test [1], the Ki – broadly, a measure of affinity in units of concentration, obtained from inhibition or displacement – is 1230 nM.
Still for that read-out and setting: next, `COC(=O)NC(CCSC)C(=O)Oc1ccc(Nc2nc3c(s2)C(=O)c2ccccc2C3=O)cc1` (stereo unspecified): 1290 nM.
Consider `CC[C@H](C)[C@H](NC(=O)[C@H](CC(N)=O)NC(=O)[C@H](CCCNC(=N)N)NC(=O)[C@@H](NC(=O)[C@@H](NC(=O)[C@H](CC(=O)O)NC(=O)[C@@H](N)CCC(=O)O)[C@@H](C)CC)[C@@H](C)CC)C(=O)N[C@@H](C)C(=O)N[C@@H](CCCNC(=N)N)C(=O)N[C@@H](Cc1cnc[nH]1)C(=O)N[C@@H](CC(C)C)C(=O)N[C@@H](C)C(=O)N[C@@H](CCC(N)=O)C(=O)N[C@H](C(=O)NCC(=O)N[C@@H](CC(=O)O)C(=O)N[C@@H](CO)C(=O)N[C@@H](CCSC)C(=O)N[C@@H](CC(=O)O)C(=O)N[C@@H](CCCNC(=N)N)C(=O)O)C(C)C`, for which the result in the test on KB [2] was Active.
As for `Oc1cc(O)c2c(c1)O[C@H](c1ccc(O)c(O)c1)[C@H](O)C2` [(-)-EPICATECHIN], the Ki in test [1] is more than 100000 nM.
Regarding `CN(C)CC[C@H](CSc1ccccc1)Nc1ccc(S(=O)(=O)NC(=O)c2ccc(N3CCN(Cc4ccccc4-c4ccc(Cl)cc4)CC3)cc2)cc1[N+](=O)[O-]` [ABT 737], the Activity in the test with KB [3] stood at 8%; with KB [5], 58%; in the test with KB [6], 9%; with KB [9] it was 72%. Moreover, the outcome in the test on Eu-Myc [4] and with KB [10] was Active. Besides, the outcome with Eu-Myc [7], in the test with KB [8], in the test on KB [11] and with Eu-Myc [12] was inactive.
In the case of `CCCC[C@H]1C(=O)O[C@H](C)[C@H](NC(=O)c2cccc(NC=O)c2O)C(=O)O[C@@H](C)[C@@H]1OC(=O)CC(C)C` [ANTIMYCIN A3], the Ki in test [1] is 832 nM.
As for `CC[C@@]1(O)C(=O)OCc2c1cc1n(c2=O)Cc2cc3ccccc3nc2-1` [CAMPTOTHECIN], the IC50 (usually the midpoint of a concentration-inhibition curve) in the test on Saccharomyces cerevisiae is more than 200000 nM.
